Results pooled from the literature.
Lines come from different studies, so protocols differ.
Target: Calcium/calmodulin-dependent protein kinase type IV (CAMK4, Homo sapiens, UniProt Q16566)
Residues used in one study (Q16566 1-473): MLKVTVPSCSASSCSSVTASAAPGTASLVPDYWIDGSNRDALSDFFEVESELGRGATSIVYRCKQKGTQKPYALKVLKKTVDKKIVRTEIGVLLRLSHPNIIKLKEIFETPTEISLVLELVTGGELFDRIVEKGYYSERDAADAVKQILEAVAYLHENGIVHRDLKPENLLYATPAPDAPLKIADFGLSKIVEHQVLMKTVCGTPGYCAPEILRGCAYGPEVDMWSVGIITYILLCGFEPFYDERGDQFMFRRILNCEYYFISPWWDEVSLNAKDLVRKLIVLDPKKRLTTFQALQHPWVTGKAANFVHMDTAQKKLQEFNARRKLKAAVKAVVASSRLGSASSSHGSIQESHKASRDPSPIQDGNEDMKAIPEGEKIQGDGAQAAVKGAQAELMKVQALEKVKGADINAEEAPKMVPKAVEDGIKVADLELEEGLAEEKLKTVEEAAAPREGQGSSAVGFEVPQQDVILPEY

Structure (SMILES) | test | setting | remaining binding [%]
Cn1nc(C(F)(F)F)cc1-c1cnc(N2CCc3cc(S(=O)(=O)Nc4c(F)cc(Cl)cc4F)cc(N4CCCC4=O)c32)nc1 | cell-free assay, competition with immobilised ligand | 1 µM | 100
COc1cnc(Nc2cccc(S(N)(=O)=O)c2)nc1N1CCN(c2ccccc2)C(=O)C1 | binding, competition with immobilised ligand | 1 µM | 100
c1cncc(-c2cccc(Nc3nccc(NC4CCCCC4)n3)c2)c1 | binding, competition with immobilised ligand | 10 µM | 100
C=CC(=O)N1CCC(C(=O)NCC(=O)N2CCN(c3nc(-c4cnc(N)nc4C(F)F)nc(N4CCOCC4)n3)CC2)CC1 | binding, competition with immobilised ligand | 1 µM | 86
Nc1c(C(=O)NCc2ccc(C(=O)NCCCC3CCCCC3)cc2)cnn1-c1ccccc1 | cell-free assay, competition with immobilised ligand | 0.1 µM | 98
O=C(c1ccc(Nc2ncc(Cl)c(-c3ccc(Cl)s3)n2)cc1)N1CCC(N2CCCC2)CC1 | binding, competition with immobilised ligand | 1 µM | 100
CCOC(=O)c1cc2cc(-c3cc(C(=O)NCc4ccc(C(=O)O)cc4)nn3C)ccc2[nH]1 | cell-free assay, competition with immobilised ligand | 0.1 µM | 95
c1cnn2ncc(-c3ccnc(N4CCC45COC5)n3)c2c1 | binding | 1 µM | 100
O=C(Nc1c[nH]nc1C(=O)NC1CCNCC1)c1cc(F)cc(F)c1 | binding, competition with immobilised ligand | 1 µM | 100
C[C@@H]1CCN(c2nccc(-c3cnn4ncccc34)n2)C1 | binding | 1 µM | 100
CC1=C(C#N)[C@@H](c2ccc3[nH]nc(C)c3c2)C(C#N)=C(c2ccc(Cl)cc2)N1 | cell-free assay, competition with immobilised ligand | 1 µM | 31.8
N[C@H]1CCN(c2nccc(-c3cnn4ncccc34)n2)C1 | binding | 1 µM | 100
FC(F)(F)Oc1cccc(-c2cnc3ccc(-c4ccncc4)nn23)c1 | cell-free assay, competition with immobilised ligand | 5 µM | 100
O=C(NCCCN1CCOCC1)c1ccc(Nc2ncc(Cl)c(-c3ccc(Cl)s3)n2)cc1 | binding, competition with immobilised ligand | 1 µM | 100
COc1ccnn2ncc(-c3ccnc(N(C)C)n3)c12 | binding | 1 µM | 100
O=C(NCCCN1CCOCC1)c1ccc(Nc2nccc(-c3cc4ccccc4s3)n2)cc1 | binding, competition with immobilised ligand | 1 µM | 100
CN(C)c1ncc(F)c(-c2cnn3ncccc23)n1 | binding | 1 µM | 100
CNC(=O)Nc1ccc2c(c1)[C@@]1(CC2)OC(=O)N(CC(=O)N(Cc2ccc(F)cc2)[C@@H](C)C(F)(F)F)C1=O | cell-free assay, competition with immobilised ligand | 1 µM | 85
CN(C)c1nccc(-c2cnc3ncccn23)n1 | binding | 1 µM | 100
C[C@H](NC(=O)c1cnc2n1[C@](C)(Cc1ccc(C#N)cc1)C(=O)N2c1cc(Cl)c(F)c(Cl)c1)C(=O)NC1(c2ccccn2)CC1 | cell-free assay, competition with immobilised ligand | 1 µM | 100
CC1CCCN1c1nccc(-c2cnn3ncccc23)n1 (stereo not shown) | binding | 1 µM | 100
COc1ccc2c(O[C@@H]3C[C@H]4C(=O)N[C@]5(C(=O)O)CC5/C=C\CCCCC[C@H](NC(=O)OC5CCCC5)C(=O)N4C3)cc(-c3csc(NC(=O)C(C)C)n3)nc2c1C (stereo partly shown) | cell-free assay, competition with immobilised ligand | 1 µM | 95
